Laboratory results: ChEMBL document CHEMBL2069286, “Discovery and biological evaluation of novel 4-amino-2-phenylpyrimidine derivatives as potent and orally active GPR119 agonists” (Bioorg Med Chem, 2012)
Activity calls are given as the source filed them. The rule behind the calls is not given here.

How the values were obtained:
Cytochrome P450 1A2 = target: T1, Cytochrome P450 1A2 (Homo sapiens, UniProt P05177); assay: Inhibition of CYP1A2; format: ADME
T1 sequence (P05177 whole entry): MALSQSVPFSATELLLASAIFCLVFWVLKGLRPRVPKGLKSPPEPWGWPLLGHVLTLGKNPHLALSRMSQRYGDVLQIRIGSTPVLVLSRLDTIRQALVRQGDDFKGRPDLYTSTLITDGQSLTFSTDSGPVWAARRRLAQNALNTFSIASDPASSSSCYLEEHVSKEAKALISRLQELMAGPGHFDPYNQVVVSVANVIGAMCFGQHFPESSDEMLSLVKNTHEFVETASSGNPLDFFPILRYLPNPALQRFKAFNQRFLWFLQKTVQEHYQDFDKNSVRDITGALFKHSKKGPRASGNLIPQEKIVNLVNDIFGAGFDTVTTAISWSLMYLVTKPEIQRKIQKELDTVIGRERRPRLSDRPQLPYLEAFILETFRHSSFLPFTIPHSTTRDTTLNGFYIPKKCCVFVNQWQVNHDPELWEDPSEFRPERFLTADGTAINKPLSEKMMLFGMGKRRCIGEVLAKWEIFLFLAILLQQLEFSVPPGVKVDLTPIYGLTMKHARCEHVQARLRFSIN

[1] = target: T2, Glucose-dependent insulinotropic receptor (Homo sapiens) (UniProt Q8TDV5); assay: Intrinsic activity at human GPR119 expressed in HEK293 cells assessed as stimulation of cAMP level at 10 uM incubated for 6 hrs by luciferase activity based luminometry relative to 10 uM 2-(2-(4-bromophenyl)-6-methylpyrimidin-4-ylamino)ethanol; format: functional, cell-based
T2 sequence (whole entry): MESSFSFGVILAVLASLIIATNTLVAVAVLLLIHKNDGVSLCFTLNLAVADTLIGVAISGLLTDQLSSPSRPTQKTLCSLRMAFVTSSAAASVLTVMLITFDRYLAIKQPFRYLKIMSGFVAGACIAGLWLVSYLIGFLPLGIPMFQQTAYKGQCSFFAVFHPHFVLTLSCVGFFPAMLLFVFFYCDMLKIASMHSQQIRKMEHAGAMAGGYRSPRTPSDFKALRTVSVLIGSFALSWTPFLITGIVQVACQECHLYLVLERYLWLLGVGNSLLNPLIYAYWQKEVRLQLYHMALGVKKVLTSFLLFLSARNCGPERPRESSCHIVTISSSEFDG
Summary of the method: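 Same HEK293 hGPR119/pCRE-luciferase system with 6 h exposure, lysis in 0.2% Triton X-100/PBS and luciferase read, triplicate wells. Test compound at 10 μM; response expressed as % of the luciferase signal given by the reference agonist at 10 μM.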

Mus musculus [2] = assay: Antihyperglycemic activity in ICR mouse assessed as reduction in glucose levels at 1 mg/kg, po dosed post overnight fasting by oral glucose tolerance test; format: functional; set-up: scale not given: the % may be the effect or the level left
Summary of the method: (§1)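 Eight-week-old male ICR mice, fasted overnight, dosed orally with compound in 0.5% methylcellulose or vehicle alone. Oral glucose 2 g/kg given 10 min later. Tail-vein blood taken 30 min after glucose, and glucose measured by Glucose CII test.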

[3] = target: T2, Glucose-dependent insulinotropic receptor (Homo sapiens); assay: Agonist activity at human GPR119 expressed in HEK293 cells assessed as stimulation of cAMP level incubated for 6 hrs by luciferase activity based luminometry; format: functional, cell-based
Summary of the method: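 HEK293 cells stably expressing human GPR119 plus pCRE-luciferase reporter; 2.5×10^4 cells/well, overnight at 37 °C in 5% CO₂, then compound (DMSO) at 0.01–10 μM for 6 h. Lysis in 0.2% Triton X-100/PBS pH 7.4, luminometer read of luciferase. Triplicates per concentration. EC = concentration matching the response of reference agonist at 10 μM.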

[4] = Stability in human liver microsomes; format: ADME, Microsome; settings: read-out: Stability
Mus musculus [5] = assay: Antihyperglycemic activity in ICR mouse assessed as reduction in glucose levels at 3 mg/kg, po dosed post overnight fasting by oral glucose tolerance test; format: functional; set-up: scale not given: the % may be the effect or the level left; summary of the method: as §1
Mus musculus [6] = assay: Antidiabetic activity in kk/Ay mouse assessed as reduction in blood glucose at 3 mg/kg, po once daily for week by Glucose cII test; format: functional, organism-based; set-up: dose 3 mg/kg
Summary of the method: (§2)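 Eight-week-old male kk/Ay mice, n = 8 per group, dosed orally once daily for one week at 3 mg/kg, with 0.5% methylcellulose vehicle group. Fed-state tail-vein blood for glucose (Glucose CII), insulin and triglyceride (Triglyceride E-test). Pancreas weighed, homogenized, extracted with acid-ethanol, spun 10 min at 3000 g, supernatant insulin assayed. Mean ± SE; Dunnett's test.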

Mus musculus [7] = assay: Antidiabetic activity in kk/Ay mouse assessed as reduction in plasma triglyceride level at 3 mg/kg, po once daily for week by Triglyceride E-test; format: functional, organism-based; set-up: dose 3 mg/kg; summary of the method: as §2
Mus musculus [8] = assay: Antidiabetic activity in kk/Ay mouse assessed as reduction in plasma insulin at 3 mg/kg, po once daily for week; format: functional, organism-based; set-up: dose 3 mg/kg; summary of the method: as §2
[9] = Tmax in monkey at 3 mg/kg, po; format: ADME, organism-based, Macaca mulatta; set-up: dose 3 mg/kg, route oral; settings: rhesus monkey, in vivo
[10] = Oral bioavailability in mouse at 3 mg/kg; format: ADME, organism-based; settings: in vivo
Mus musculus [11] = assay: Antidiabetic activity in kk/Ay mouse assessed as improvement in pancreatic insulin level at 3 mg/kg, po once daily for week
[12] = Half life in mouse at 1 mg/kg, iv; format: ADME, organism-based; set-up: dose 1 mg/kg, route intravenous; settings: in vivo
[13] = Total clearance in mouse at 1 mg/kg, iv; format: ADME, organism-based; set-up: dose 1 mg/kg, route intravenous; settings: in vivo
[14] = Volume of distribution at steady state in monkey at 1 mg/kg, iv; format: ADME, organism-based, Macaca mulatta; set-up: dose 1 mg/kg, route intravenous; settings: rhesus monkey, in vivo, read-out: Vdss
[15] = Volume of distribution at steady state in mouse at 1 mg/kg, iv; format: ADME, organism-based; set-up: dose 1 mg/kg, route intravenous; settings: in vivo, read-out: Vdss
[16] = Total clearance in monkey at 1 mg/kg, iv; format: ADME, organism-based, Macaca mulatta; set-up: dose 1 mg/kg, route intravenous; settings: rhesus monkey, in vivo
[17] = Half life in monkey at 1 mg/kg, iv; format: ADME, organism-based, Macaca mulatta; set-up: dose 1 mg/kg, route intravenous; settings: rhesus monkey, in vivo
[18] = Oral bioavailability in monkey at 3 mg/kg; format: ADME, organism-based, Macaca mulatta; settings: rhesus monkey, in vivo
[19] = Tmax in mouse at 3 mg/kg, po; format: ADME, organism-based; set-up: dose 3 mg/kg, route oral; settings: in vivo
Mus musculus [20] = assay: Antihyperglycemic activity in ICR mouse assessed as reduction in glucose levels at 10 mg/kg, po dosed post overnight fasting by oral glucose tolerance test; format: functional; set-up: scale not given: the % may be the effect or the level left

SMILES	IC50 (Cytochrome P450 1A2) [nM]	Intrinsic activity [1]	EC [3] [µM]	Activity (Mus musculus [5])	further results
CCc1cc(NC[C@@H](O)CO)nc(-c2ccc(Br)c(F)c2)n1	1500	284%	0.19		Activity (Mus musculus [2]): 23%; CLint scaled [4]: 168 mL/min/kg
Cc1cc(NC[C@H](O)CO)nc(-c2ccc(Br)c(F)c2)n1		257%	2.3		
CCc1cc(NCCc2cc[nH]c(=O)c2)nc(-c2cc(F)c(Cl)cc2F)n1		578%	0.013	25%	
Cc1cc(NCCc2ccc[n+]([O-])c2)nc(-c2ccc(Br)c(F)c2)n1		573%	0.22	30%	
CCc1cc(NC[C@H](O)CO)nc(-c2ccc(Br)c(F)c2)n1	1600	283%	0.59		Activity (Mus musculus [2]): 16%
CCc1ccc(CCOc2ccc(CC3SC(=O)NC3=O)cc2)nc1 (configuration not stated)					Activity (Mus musculus [6]): Active; Activity (Mus musculus [7]): Active; Activity (Mus musculus [8]): Active
Cc1cc(NCCc2ccc[n+]([O-])c2)nc(-c2ccc(Br)cc2F)n1		268%	1.5	19%	
Cc1cc(NCCc2ccc[n+]([O-])c2)nc(-c2ccc(Cl)c(F)c2)n1		450%	0.33	25%	
CCc1cc(NC[C@@H](O)CO)nc(-c2ccc(Cl)c(F)c2)n1	2100	266%	0.39		Activity (Mus musculus [2]): 24%; CLint scaled [4]: 236 mL/min/kg
CCc1cc(NC[C@@H](O)CO)nc(-c2cc(F)c(Cl)cc2F)n1	35000	497%	0.28		Tmax [9]: 2.2 h; bioavailability [10]: 86%; Activity (Mus musculus [11]): Active; half-life [12]: 2.2 h; clearance [13]: 35.9 mL/min/kg; Activity (Mus musculus [6]): Active; Vd [14]: 4.7 L/kg; Vd [15]: 6.9 L/kg; clearance [16]: 12 mL/min/kg; half-life [17]: 4.6 h; Activity (Mus musculus [7]): Active; Activity (Mus musculus [8]): Active; Activity (Mus musculus [2]): 25%; bioavailability [18]: 51%; CLint scaled [4]: < 20 mL/min/kg; Tmax [19]: 6 min
Cc1cc(NCCc2ccc[n+]([O-])c2)nc(-c2cc(F)c(Br)cc2F)n1	7200	588%	0.11	23%	
Cc1cc(NCCc2cc[nH]c(=O)c2)nc(-c2ccc(Br)c(F)c2)n1		617%	0.021	10%	
Cc1cc(NCCc2cc[nH]c(=O)c2)nc(-c2cc(F)c(Cl)cc2F)n1		722%	0.0069	21%	
Cc1cc(NCCc2ccc[n+]([O-])c2)nc(-c2cc(F)c(Br)c(F)c2)n1		493%	0.34	15%	
Cc1cc(NCCc2ccc[n+]([O-])c2)nc(-c2ccc(Cl)cc2)n1		376%	0.7		
Cc1cc(NCCc2ccc[n+]([O-])c2)nc(-c2ccc(Cl)c(Cl)c2)n1		430%	0.72	15%	
Cc1cc(NC[C@@H](O)CO)nc(-c2ccc(Br)c(F)c2)n1	1700	346%	1.2		
CCc1cc(NC[C@@H](O)CO)nc(-c2cc(F)c(Br)cc2F)n1	25000	391%	0.22		Activity (Mus musculus [2]): 19%
Cc1cc(NCCc2ccc[n+]([O-])c2)nc(-c2cc(F)c(Cl)cc2F)n1	3700	536%	0.21	27%	
Cc1cc(NCCc2ccc[n+]([O-])c2)nc(-c2ccc(Br)cc2)n1		325%	1.2	inactive	Activity (Mus musculus [20]): 38%
Cc1cc(NCCc2cc[nH]c(=O)c2)nc(-c2cc(F)c(Br)cc2F)n1		1080%	0.017	23%	
Cc1cc(NCCc2ccc[n+]([O-])c2)nc(-c2ccccc2)n1		inactive			
